mABHD4 FP = inhibits mouse alpha/beta hydrolase domain 4; Q8VD66; purified mABHD4, FP-Rh probe fluorescence polarization; inhibition, % at 8.92 µM; 370,000 compounds, 0.54% hits;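 active = inhibition exceeding the mean over every tested compound plus 3 SD, cut at about 30% in these data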;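 note: 0% = plate median of compound wells and 100% = S159A mutant with DMSO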
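Test system: mABHD4 protein | Buffer or medium: HEPES pH 7.0 buffer, 150 mM NaCl, 0.01% Pluronic F-127 | Probe or stimulus: FP-Rh fluorescent activity-based probe, added after compound pre-incubation | Timing: Pre-incubation 45 min, probe exposure 60 min, at 25 °C | Technique: Fluorescence polarization, excitation 525 nm, emission 598 nm, BODIPY TMR filters | Repeats: Single well per compound (singlicate)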
rCAG binder = molecules binding r(CAG) RNA repeats; inhibition, % at 3 µM; AID 651821; 370,000 compounds, 1.3% hits; r(CAG) RNA repeat, TO-PRO-1 dye displacement fluorescence;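 active = inhibition above the plate cutoff, the mean of all test compounds on that plate plus 3 SD, cut at about 35% in these data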;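 note: 0% = DMSO alone and 100% = 100 µM mitoxantrone as full dye displacement; higher means more dye released from RNA so lower well fluorescence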
DAGLB inh = diacylglycerol lipase beta (human) inhibition; HEK293T DAGLB membrane lysate, EnzChek fluorogenic substrate; Q8NCG7; AID 504411; 340,000 compounds, 0.059% hits; inhibition, % at 5.17 µM; in the data active = inhibition above about 34%;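 note: 0% = enzyme with vehicle and 100% = wells lacking enzyme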
PRMT1 FP inh = inhibitors of human PRMT1; Q99873; 370,000 compounds, 1.3% hits; recombinant PRMT1, activity-based probe fluorescence polarization; inhibition, % at 2.79 µM;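 active = inhibition above about 21% made by adding two undisclosed values, limit read from the data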
Target sequence (Q99873 whole entry, looked up): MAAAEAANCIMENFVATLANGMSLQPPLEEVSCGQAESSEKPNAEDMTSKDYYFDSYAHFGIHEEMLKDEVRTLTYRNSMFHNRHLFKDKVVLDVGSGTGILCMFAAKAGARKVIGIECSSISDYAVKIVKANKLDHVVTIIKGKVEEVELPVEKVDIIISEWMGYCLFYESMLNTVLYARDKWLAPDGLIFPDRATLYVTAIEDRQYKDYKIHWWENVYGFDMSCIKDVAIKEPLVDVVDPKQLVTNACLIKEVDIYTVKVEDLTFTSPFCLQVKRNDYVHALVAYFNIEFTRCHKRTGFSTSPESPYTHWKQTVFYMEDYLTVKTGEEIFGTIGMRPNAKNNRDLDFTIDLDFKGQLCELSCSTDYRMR
LEDGF integ inh = blocks HIV-1 LEDGF/p75-dependent DNA integration | TR-FRET IN-LEDGF/p75 DNA integration, Eu/Cy5 | inhibition, % at 3.7 µM | 370,000 compounds, 0.64% hits;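 active = inhibition above the screen-wide mean plus 3 SD, cut at about 13% in these data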;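 note: signal is the Cy5 over europium emission ratio at 671 and 618 nm; 0% = plate median of compound wells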
HTRA1 inh = blocks human HTRA1 serine peptidase; 340,000 compounds, 0.5% hits; AID 504803; inhibition, % at 5.96 µM; Q92743; recombinant HTRA1, FP-rhodamine activity-based probe, fluorescence polarization; in the data active = inhibition above about 36%;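 note: 0% = enzyme with DMSO and 100% = wells lacking enzyme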
DAGLB confirm = DAGLB (human) inhibition, confirmation screen. shares compounds with DAGLB inh. 190 compounds, 73% hits. HEK293T DAGLB membrane lysate, EnzChek fluorogenic substrate. inhibition, % at 5.17 µM;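 active = mean inhibition over triplicate wells above a set limit taken from the primary lipase screen, cut at about 34% in these data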;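 note: 0% = DAGLB with DMSO and 100% = wells lacking DAGLB enzyme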
HTRA1 inh conf = HTRA1 (human) inhibition, confirmation; shares compounds with HTRA1 inh; recombinant HTRA1, FP-rhodamine activity-based probe, fluorescence polarization; inhibition, % at 5.96 µM; 1,600 compounds, 66% hits; AID 540248;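 active = mean inhibition over three repeats above a set limit taken from the earlier primary screen, cut at about 37% in these data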;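 note: 0% = HTRA1 with DMSO and 100% = wells lacking HTRA1; inhibitors block probe binding so polarization drops and inhibition rises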
Active calls of the source: *; i = inactive; · = not tested or not shown. Rows were chosen to be rich in hits. Some 3.2% of all compounds tested hit in one or more screens of this group.

SMILES	mABHD4 FP	rCAG binder	DAGLB inh	PRMT1 FP inh	LEDGF integ inh	HTRA1 inh	others
O=C(NCCN1CCC2(CC1)C(=O)NCN2c1ccccc1)c1ccc(Cl)c(Cl)c1	17.7	1.7	·	-2.6	1.5	·
CNCCc1ccc(O)c(O)c1	24.0	1.1	-0.7	21.4*	12.3	6.2
CN1CCc2nc3ccc(F)cc3c(C(N)=O)c2C1	-7.6	3.7	0.0	0.3	0.3	-3.0
CC(C)Oc1ccc(CC2(CCc3ccncc3)C(=O)NC(=O)NC2=O)cc1	-1.8	-2.7	0.2	0.4	3.3	0.2
COC(=O)C1=C(c2ccc(F)cc2OCc2ccccc2)C[C@@H]2CC[C@H]1N2C(=O)NCCc1ccc(F)cc1	-15.2	1.5	-15.5	-1.8	3.8	-38.7
CC12CCC3C(CC=C4CC(O)CCC43C)C1CC(=CN1CCOCC1)C2=O (stereo unspecified)	7.3	0.5	3.2	-2.6	-0.8	-6.6
O=C(O)c1cccc2c1NC(C(=O)O)C1CC(Sc3ccccc3[N+](=O)[O-])C(Cl)C21 (stereo unspecified)	82.2*	99.7*	38.6*	80.8*	52.3*	92.8*	DAGLB confirm=12.8;HTRA1 inh conf=59.6*
COc1ccccc1CCNC1CCC(C)CC1 (stereo unspecified)	3.2	5.4	2.4	-3.2	-3.1	4.4
C[CH2][Hg][S]c1ccccc1C(=O)O	26.8	-0.5	-0.9	83.7*	i	-2.0
C[n+]1c(-c2ccccc2)sc2ccccc21	4.2	-2.5	-3.0	34.8*	-1.4	-4.4
CCN1C[C@]2(COC)CC[C@H](O)[C@@]34C5C[C@@H]6[C@@H](OC)C[C@@](O)(C5[C@H]6O)[C@](O)([C@@H](OC)C23)[C@@H]14 (stereo partly specified)	-4.0	2.6	-0.2	-0.8	-2.4	1.9
COC(=O)C1=C(c2ccc(F)cc2OCc2ccccc2)C[C@@H]2CC[C@H]1N2C(=O)NCCN1CCOCC1	1.5	-9.3	0.1	-1.8	19.4*	-6.9
C=CCOc1ccc(CC2C(=O)N(C)C(=O)N(C)C2=O)cc1	-3.5	10.1	4.1	3.3	2.4	-8.0
CN1C(=O)C(=Cc2ccccc2OCc2ccc(C(=O)O)cc2)C(=O)N(C)C1=O	-0.9	1.1	2.3	18.1	0.7	0.7
O=C1NC(=O)N(c2ccccc2F)C(=O)/C1=C/c1ccc(Sc2nc3ccccc3[nH]2)o1	-346.4	45.8*	11.2	25.0*	22.4*	-58.8
O=C1NC(=S)N(c2ccccc2)C(=O)C1C(c1ccncc1)C1C(=O)NC(=S)N(c2ccccc2)C1=O (stereo unspecified)	-1.8	7.4	-1.7	28.2*	-2.0	1.0
NP(=O)(OCCCCc1ccccc1)Oc1ccccc1Cl (stereo unspecified)	-7.8	-12.1	38.6*	-1.1	-0.2	2.8	DAGLB confirm=39.6*
COc1ccc(C2SCC(=O)Nc3c2c(C)nn3-c2ccccc2)cc1 (stereo unspecified)	0.3	-0.3	-7.4	23.1*	-2.0	6.7
Cc1cc(C)cc(OCCOc2cccc(C=C3C(=O)NC(=O)NC3=O)c2)c1	-3.3	0.4	-0.8	5.6	1.6	-46.5
COOCC1(C(=O)OC)C[C@H](c2ccc(OC)cc2)N(Cc2ccccc2OC)[C@@H]1c1ccccc1C (stereo partly specified)	1.2	5.4	·	-2.8	1.5	·
Cc1nn(CC(C)C)c(Cl)c1C(=O)NC1CCCCC1	1.0	-10.0	-0.8	-0.3	0.9	-6.1
CC(C)C[C@H]1C(=O)N2CCCC2[C@]2(O)O[C@](NC(=O)[C@@H]3C=C4c5cccc6[nH]cc(c56)CC4N(C)C3)(C(C)C)C(=O)N12 (stereo partly specified)	·	·	0.7	·	·	45.2*
CC[C@H](C)/C=C(C)/C=C/C1=CC2=C(Cl)C(=O)[C@](C)(OC(C)=O)C(=O)C2=CO1	·	·	27.8	·	·	70.4*
CCc1ccccc1NC(=O)CSc1nnc([C@@H](N)Cc2c[nH]c3ccccc23)o1	-2.4	-1.0	0.8	23.9*	-1.1	-7.3
CN1C(=O)C(=Cc2ccccc2OCc2ccccc2Cl)C(=O)N(C)C1=O	-8.3	1.4	-5.4	22.7*	0.8	-26.5
SMILES	mABHD4 FP	rCAG binder	DAGLB inh	PRMT1 FP inh	LEDGF integ inh	HTRA1 inh	others
Cc1ccc(OCCOc2cccc(C=C3C(=O)NC(=O)NC3=O)c2)cc1	-11.5	0.1	-1.3	22.2*	5.1	-36.3
COc1ccccc1OCCCn1cc(C(C)=O)c2ccccc21	-13.4	-3.4	-0.4	-2.9	5.8	-9.3
O=C(c1ccc(Cl)cc1)C1CCCN(Cc2ccc3nonc3c2)C1 (stereo unspecified)	0.7	3.3	-9.3	-2.2	1.9	-15.7
Cc1ccc2c(c1N)C(=O)c1ccccc1C2=O	9.0	6.1	25.6	12.3	-10.1	3.5
Cc1[nH]c2ccc(OC(F)(F)F)cc2c1CCNCc1cccc([N+](=O)[O-])c1	14.1	-5.2	-4.0	1.2	-4.5	-16.9
NC(N)=N/N=C/c1cn(-c2ccccc2)nc1-c1cccs1	13.3	35.7*	3.5	-4.6	5.2	-28.1
Cc1[nH]nc2ccc(-c3cncc(OC[C@@H](N)Cc4c[nH]c5ccccc45)c3)cc12	·	·	-0.9	·	·	-32.3
Clc1ccc(CNCCc2ccc3c(c2)OCO3)cc1	12.6	5.8	-3.5	-4.3	3.2	2.5
Cc1ccc(CC2C(=O)N(C)C(=O)N(C)C2=O)s1	-2.0	7.3	2.5	21.2*	1.0	9.7
CCOc1cccc(OCC)c2c(C)[n+](CC3CCCO3)c(C)c1-2 (stereo unspecified)	·	·	4.0	·	·	49.9*
O=[As](O)(O)c1ccc(N=Nc2ccc(O)cc2)cc1	5.9	-1.2	-0.3	2.8	-3.2	-1.8
O=c1[nH]c(=O)n(Cc2ccco2)c(O)c1C=NCc1ccc2c(c1)OCO2	-4.5	8.7	1.1	23.2*	12.2	7.2
CCCOc1ccc(C(=O)NC(=S)N2C[C@H]3C[C@H](C2)c2cccc(=O)n2C3)cc1	-2.9	3.5	-2.2	24.6*	1.5	-4.9

Source: PubChem BioAssay (The Scripps Research Institute Molecular Screening Center)
